# mABHD4 FP = ABHD4 (mouse) inhibition, primary FP screen. Q8VD66. purified mABHD4, FP-Rh probe fluorescence polarization. inhibition, % at 8.92 µM. 370,000 compounds, 0.54% hits. AID 720543;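 active = inhibition exceeding the mean over every tested compound plus 3 SD, cut at about 30% in these data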;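 note: 0% = plate median of compound wells and 100% = S159A mutant with DMSO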
#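 Test system: mouse ABHD4 enzyme, wild type. Reagent: FP-Rh fluorescent activity-based probe, added after compound pre-incubation. Timing: pre-incubation 45 min, probe exposure 60 min, at 25 °C. Technique: FP readout, ex 525 nm / em 598 nm. Benchmarks: high control S159A mutant with DMSO, low control median of compound wells.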
# PRMT1 inh = PRMT1 (human) inhibition, primary screen; Q99873; recombinant PRMT1, activity-based probe fluorescence polarization; 370,000 compounds, 1.3% hits; inhibition, % at 2.79 µM; AID 652257;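 active = inhibition above about 21% made by adding two undisclosed values, limit read from the data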
# Target sequence (Q99873 whole entry, looked up): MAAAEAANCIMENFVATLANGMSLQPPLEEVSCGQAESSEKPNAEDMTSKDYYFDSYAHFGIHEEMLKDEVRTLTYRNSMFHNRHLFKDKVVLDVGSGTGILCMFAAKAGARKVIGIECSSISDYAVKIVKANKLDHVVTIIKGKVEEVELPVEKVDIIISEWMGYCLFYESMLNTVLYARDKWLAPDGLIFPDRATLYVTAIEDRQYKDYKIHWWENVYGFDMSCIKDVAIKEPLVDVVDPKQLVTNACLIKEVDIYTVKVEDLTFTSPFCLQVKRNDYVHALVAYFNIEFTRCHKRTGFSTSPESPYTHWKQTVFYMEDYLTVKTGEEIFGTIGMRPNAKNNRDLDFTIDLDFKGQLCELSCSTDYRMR
# HTRA1 inhibitor = inhibitors of human serine peptidase HTRA1 | recombinant HTRA1, FP-rhodamine activity-based probe, fluorescence polarization | AID 504803 | inhibition, % at 5.96 µM | 340,000 compounds, 0.5% hits | Q92743; in the data active = inhibition above about 36%;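 note: 0% = enzyme with DMSO and 100% = wells lacking enzyme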
# DAGLB inh = diacylglycerol lipase beta (human) inhibition; 340,000 compounds, 0.059% hits; inhibition, % at 5.17 µM; HEK293T DAGLB membrane lysate, EnzChek fluorogenic substrate; Q8NCG7; in the data active = inhibition above about 34%;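 note: 0% = enzyme with vehicle and 100% = wells lacking enzyme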
# LEDGF integ inh = blocks HIV-1 LEDGF/p75-dependent DNA integration. TR-FRET IN-LEDGF/p75 DNA integration, Eu/Cy5. 370,000 compounds, 0.64% hits. inhibition, % at 3.7 µM;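 active = inhibition above the screen-wide mean plus 3 SD, cut at about 13% in these data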;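 note: signal is the Cy5 over europium emission ratio at 671 and 618 nm; 0% = plate median of compound wells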
# rCAG binder-1 = r(CAG) repeat RNA binding | TO-PRO-1 dye displacement fluorescence | inhibition, % at 3 µM | 370,000 compounds, 1.3% hits | AID 651821;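 active = inhibition above the plate cutoff, the mean of all test compounds on that plate plus 3 SD, cut at about 35% in these data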;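 note: 0% = DMSO alone and 100% = 100 µM mitoxantrone as full dye displacement; higher means more dye released from RNA so lower well fluorescence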
# rCAG binder conf = r(CAG) RNA repeat binding, confirmation | shares compounds with rCAG binder-1 | TO-PRO-1 dye displacement fluorescence | inhibition, % at 3 µM | 4,300 compounds, 70% hits;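 active = inhibition above a per-plate cutoff, the mean inhibition of sample wells plus 3 SD, cut at about 35% in these data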;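 note: loss of TO-PRO-1 fluorescence as compound displaces dye from 1x1 AA loop RNA; 0% = DMSO only wells and 100% = 100 µM mitoxantrone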
# dCAG dye counter = DNA CAG dye complex inhibition counter-screen | d(CAG) DNA oligo TO-PRO-1 dye displacement, fluorescence | AID 652068 | shares compounds with rCAG binder-1 | 4,300 compounds, 94% hits | inhibition, % at 3 µM;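 active = inhibition above its plate's cutoff, the mean test-well inhibition plus 3 SD, cut at about 4.8% in these data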;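 note: 0% = DNA dye mix with DMSO and 100% = 100 µM mitoxantrone; hits displace the dye from DNA and so lower well fluorescence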
# dCAG dye DR = disrupts DNA CAG TO-PRO-1 complex in dose response | shares compounds with rCAG binder-1 | DNA CAG/GTC duplex TO-PRO-1 dye displacement fluorescence | IC50, µM | 250 compounds, 20% hits | AID 686960; in the data active = IC50 below about 10 µM
# dCAG DNA bind = DNA CAG dye complex inhibition, late stage dose response. shares compounds with rCAG binder-1. d(CAG) DNA duplex TO-PRO-1 dye displacement, fluorescence. IC50, µM. 30 compounds, 80% hits. AID 720649
# rCAG binder-2 = binds r(CAG) RNA repeats in late stage dose response; IC50, µM; 30 compounds, 100% hits; shares compounds with rCAG binder-1; r(CAG) RNA TO-PRO-1 dye displacement, fluorescence; AID 720651
# * = called active by the depositor; i = inactive; nt = no result given. In the library only some 3.2% were active in any assay of this set; here they are far more common. Unless noted, the rule behind the calls is not given here.
SMILES,mABHD4 FP,PRMT1 inh,HTRA1 inhibitor,DAGLB inh,LEDGF integ inh,rCAG binder-1,rCAG binder conf,dCAG dye counter,others
Cc1ccc([C@@H]2CC=C(C(=O)O)[C@H](c3cccc(F)c3)N2S(=O)(=O)c2ccccc2C)cc1,6,-1,-16,-1,4,76*,67*,28*,
C=C(C)C(=O)NNc1ccccc1,-2,0,8,1,-2,-2,nt,nt,
O=S(=O)(Nc1nc(-c2ccccc2)cs1)c1cc(Cl)ccc1Cl,-29,-3,-16,17,0,80*,73*,38*,
COc1ccc(NC(=O)c2c(NC(=O)CCC(=O)O)sc(-c3ccccc3)c2C)cc1,4,3,1,4,3,50*,57*,12*,dCAG dye DR=>30
Cc1ccc(OCC(=O)Nc2nc(-c3ccccn3)cs2)c(C)c1,3,5,6,-11,10,6,nt,nt,
Cc1ccc(C(=O)Nc2scc(-c3ccccc3)c2C(=O)O)cc1,1,6,-14,8,6,51*,34,8.8*,
O=C(N/N=C/c1ccccc1C(=O)O)c1cccc(S(=O)(=O)Nc2cc(Cl)ccc2Cl)c1,-12,2,-33,12,3,49*,28,6.8*,
COc1ccccc1N1CCN(CC(O)c2ccc3cc[nH]c3c2)CC1 (stereo unspecified),0,-4,3,1,-1,6,nt,nt,
CCN(CC)c1ccc(/C=C(\C#N)c2ccccn2)cc1,nt,nt,11,-7,nt,nt,nt,nt,
COc1ccc(-c2csc(Nc3ccc(S(=O)(=O)Nc4cc(OC)nc(OC)n4)cc3)n2)cc1,27,-2,2,6,2,90*,90*,57*,
Cc1c(C)c2c(C)nn(-c3ccccc3)c2[nH]c1=O,3,1,-2,0,-2,1,nt,nt,
COc1ccc(-c2[nH]ncc2CNC(C)c2ccccc2Cl)cc1F (stereo unspecified),2,-2,-19,-2,6,-4,nt,nt,
CCN(CC)S(=O)(=O)c1ccc2c(c1)nc(SCC(=O)N(C)C1CCS(=O)(=O)C1)n2CC (stereo unspecified),4,-1,9,1,-1,-3,nt,nt,
COC(=O)c1ccc2nc(-c3ccc(F)cc3)c(Cc3cccc(F)c3)n2c1,-2,1,nt,nt,3,5,nt,nt,
Cc1cc(=O)[nH]c(SCC(=O)Nc2nc(-c3ccccc3)cs2)n1,-5,-3,-23,8,-3,36*,33,9.5*,
O=C(CCc1ccccc1)NN1C(=O)C2C3C=CC(C3)C2C1=O (stereo unspecified),2,-3,1,0,2,-2,nt,nt,
C=CCSc1nnc(-c2ccccc2NC(=O)CC)c(=O)[nH]1,4,2,-5,-3,1,51*,5,2,
CCN(CC)c1nc(N)c2c(N)n(-c3ccccc3C)c(=S)c(C#N)c2c1C#N,11,11,33,15,2,98*,93*,69*,
O=C1N/C(=N\S(=O)(=O)c2ccccc2)S/C1=C\c1cc([N+](=O)[O-])ccc1O,25,8,0,7,-3,67*,52*,12*,dCAG dye DR=>30
O=C(O)C/C(=C\c1cc(Cl)c2c(c1)OCO2)c1nc2ccccc2s1,16,6,14,7,4,47*,45*,18*,
CCN1CCc2c(sc(NC(=O)c3ccc(S(=O)(=O)N4CCOCC4)cc3)c2C(N)=O)C1,1,0,-2,1,2,6,nt,nt,
O=C(O)CSc1nnc(COc2cccc3ccccc23)n1Cc1ccccc1,-3,-1,-10,0,3,38*,43*,11*,
COc1cc(/C=C2/C(=O)N(c3ccc(C(=O)O)cc3)N=C2C)cc(OC)c1O,3,5,2,1,1,-3,nt,nt,
CCc1cc(=O)oc2cc(C)cc(OCC(=O)NC3CCN(Cc4ccccc4)CC3)c12,1,-2,-4,-2,5,-5,nt,nt,
Cc1cc(/C=C2/SC(=O)NC2=O)c(C)n1-c1ccc(N2CCOCC2)cc1,8,-1,-4,4,-1,10,nt,nt,
SMILES,mABHD4 FP,PRMT1 inh,HTRA1 inhibitor,DAGLB inh,LEDGF integ inh,rCAG binder-1,rCAG binder conf,dCAG dye counter,others
CC1CCc2c(sc(NC(=O)COC(=O)c3ccc(O)cc3)c2C#N)C1 (stereo unspecified),-29,7,-36,-1,4,39*,37*,19*,
O=[N+]([O-])c1cccc(S(=O)(=O)Nc2nc3ccccc3nc2Nc2cccc(S(=O)(=O)N3CCCCC3)c2)c1,22,-1,-6,2,-2,52*,95*,86*,
COC(=O)c1sc(NC(=O)c2ccc(Cn3cc(Cl)cn3)o2)c(C#N)c1C,13,1,-4,9,-2,48*,42*,13*,
O=C(CCOc1ccccc1)Nc1cccc(S(=O)(=O)Nc2ccccc2Cl)c1,-23,-1,-23,-1,-2,31,nt,nt,
O=C(Cn1c(=O)n(Cc2ccco2)c(=O)c2c3c(sc21)CCCC3)Nc1ccccc1,-36,8,-60,0,3,14,nt,nt,
Cc1ccc(S(=O)(=O)NC(=O)C2(C)CCN2C(=O)c2ccccc2)cc1 (stereo unspecified),-3,4,nt,nt,0,1,nt,nt,
N=C1C(c2nc(-c3ccc(Cl)cc3)cs2)=C(O)CN1CCCN1CCOCC1,18,1,12,6,0,8,nt,nt,
CCc1ccc(NC(=O)C(C)OC(=O)c2ccc(NS(=O)(=O)c3ccc(C)c([N+](=O)[O-])c3)cc2)cc1 (stereo unspecified),-103,0,-90,6,5,85*,82*,48*,
CC(=O)c1ccccc1NC(=O)c1ccc(OCc2c(C)noc2C)cc1,1,1,-11,-2,2,1,nt,nt,
CCCCC1(C2CCCC2)NC(=O)NC1=O (stereo unspecified),-2,-2,-6,4,-1,1,nt,nt,

# Screens deposited in PubChem BioAssay by The Scripps Research Institute Molecular Screening Center.
